The full list was thinned out, with hits kept by preference.
Insulin prom act = TRM-6 insulin promoter activation; TRM-6 cells, insulin promoter eGFP reporter, imaging; plate-scaled: unstimulated 0, stimulated control 100; actives 0.81% (n = 130,000); activation, % at 2 µM; AID 1296;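 active = activation at 2 µM above a set limit, confirmed on inspection of the cell images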;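 also: share of cells whose green reporter signal exceeds an intensity cutoff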
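System: human fetal islet-derived TRM-6 cells with tamoxifen-inducible insulin promoter–eGFP reporter; input: seeding density of 1,000 cells per well; buffer or medium: Low-glucose (5.5 mM) medium with tamoxifen; incubation: compound exposure 48 h, 37 °C; measured by: high-content imaging of fixed cells with Hoechst nuclear stain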
A number is an active result; . = inactive; + = active, no number.

SMILES	Insulin prom act
CC(C)(C)NC(=O)/C(=C/c1ccccc1F)NC(=O)c1ccc([N+](=O)[O-])cc1	.
O=C(c1ccccc1F)N1CCCC(c2ccccc2)C1 (stereo not drawn)	.
COC(=O)CCN(C(=O)c1ccc(C)c([N+](=O)[O-])c1)c1ccccn1	+
COC(=O)C1=C(CSc2nc3ccccc3s2)NC(=O)NC1c1ccc(F)cc1 (stereo not drawn)	.
CCc1ccc(NC(=O)Cc2ccc(OC)cc2)cc1	.
CCOC(=O)N1CCN(C(=O)c2ccccc2NC(C)=O)CC1	.
Cc1cc(C)c(NC(=O)/C=C\C(=O)O)c([N+](=O)[O-])c1	.
N#Cc1cccc(NC(=O)CSc2ccccc2)c1	.
O=C(CCCNC(=O)/C(=C\c1ccccc1F)NC(=O)c1ccccc1)OCc1ccccc1	257
CCCCCC/C(=N\NS(C)(=O)=O)c1ccccc1	.
CCCn1cc(NC(=O)c2cc3n(n2)C(C(F)(F)F)CC(c2ccccc2)N3)cn1 (stereo not drawn)	431.3
CCCS(=O)(=O)N1CCN=C1SCc1cccc2ccccc12	.
Cc1cnc(NC(=O)Cc2cccs2)s1	.
COc1cc(O)c(CCC(=O)c2cc(OC)c(OC)c(OC)c2)c(OC)c1	.
Cc1ccc(S(=O)(=O)N2CCN(C(=O)CN3CCCCC3)C2C(C)C)cc1 (stereo not drawn)	.
c1ccc(NCc2nc(-c3ccccc3)no2)cc1	.
COc1ccc(OCc2nnc(SC(C)C(=O)Nc3nccs3)n2-c2ccccc2)cc1 (stereo not drawn)	.
O=c1[nH]c(CN2CCN(Cc3ccc4c(c3)OCO4)CC2)nc2ccccc12	.
Cc1nnc(SCC(=O)NC(=O)NCc2ccco2)n1Cc1ccccc1	.
COCCCNC(=S)NNC(=O)C1CC1c1ccc(C(C)(C)C)cc1 (stereo not drawn)	789
COc1ccc(NC(=O)CSc2n[nH]c(N)n2)cc1OC	332
Cc1cc(-c2n[nH]c(=S)n2-c2ccc(F)cc2)nn1C	.
COc1ccc(C(=O)NC(=S)Nc2ccc(Cc3ccncc3)cc2)cc1	.
CCCCS(=O)c1c(O)c2ccccc2[nH]c1=O (stereo not drawn)	.
O=c1cc(-c2ccccc2)nc(N2CCN(Cc3ccc4c(c3)OCO4)CC2)[nH]1	730.0
SMILES	Insulin prom act
COc1ccc(S(=O)(=O)Nc2cc3c4c(oc3c3ccccc23)CC(C)(C)CC4=O)cc1	86.8
c1ccc2sc(SCc3ccc(-c4nnco4)cc3)nc2c1	.
CN(C)c1ccc(/C=C2\C(=O)N(c3ccc([N+](=O)[O-])cc3)N=C2N2CCOCC2)cc1	.
CC(OC(=O)c1cc2sccc2n1C)C(=O)NCc1ccc(F)cc1 (stereo not drawn)	.
CC(=O)Nc1ccc(S(=O)(=O)NCCc2ccccn2)cc1	.
CC(C)(C)Nc1nc(OCC(F)(F)F)nc(OCC(F)(F)F)n1	.
CN(C)CCCN(C(=O)c1ccco1)c1nc2ccc(Cl)cc2s1	.
CN1CCN(S(=O)C23CC4CC(CC(C4)C2)C3)CC1 (stereo not drawn)	488
CCOc1cc(S(=O)(=O)N2CCOCC2)ccc1F	.
O=C1CCCC2=C1C(c1ccccc1)CC(=O)N2c1ccccc1 (stereo not drawn)	181.8
CCOCCCNC(=O)CN(Cc1ccc(Cl)cc1)S(C)(=O)=O	.
CC(C(=O)NCc1ccco1)n1cc([N+](=O)[O-])cn1 (stereo not drawn)	.
O=C(O)CC1SC(=Nc2ccccc2)N(c2ccccc2)C1=O (stereo not drawn)	.
O=C1c2cccnc2C(=O)N1Cc1ccccc1	.
CC(C)(CSc1nncn1N)NS(=O)(=O)c1ccc(Cl)cc1	.
CCCCNc1nc(-c2ccccc2)cc(C(F)(F)F)c1C(N)=O	.
O=C(c1ccccc1)c1ccc(CN2C(=O)c3ccccc3C2=O)o1	.
Cn1ncc(Cl)c1C(=O)Nc1sc2c(c1C(N)=O)CCC2	.
Cc1ccc(NC(=O)N2N=C(c3ccc(F)cc3)CC2c2ccc(F)cc2)cc1 (stereo not drawn)	.
O=C(NCc1ccc(Cl)cc1)C(=O)NCC(c1cccnc1)N1CCN(c2ccc(F)cc2)CC1 (stereo not drawn)	164.7
NC(=S)NNC(=O)[C@@H]1CCCC[C@@H]1C(=O)O	.
CCc1nc2ccc(C(=O)O)cc2nc1CC	.
CCOC(=O)c1[nH]c2ccccc2c1NC(=O)c1ccc(S(=O)(=O)N2CCCCC2)cc1	.
COc1ccccc1NC(=O)CSc1nnc(-c2ccncc2)o1	.
Cc1ccc(NC(=O)/C=C/c2ccc([N+](=O)[O-])s2)c(C)c1	.
SMILES	Insulin prom act
COCc1nnc(N)s1	.
COc1cc(C2C(C#N)=C(N)OC3=C2C(=O)CC(C)(C)C3)ccc1OC(=O)N1CCOCC1 (stereo not drawn)	600
CCOC(=O)NC(=S)Nc1c(C)n(C)n(-c2ccccc2)c1=O	.
O=C(Nc1ccc(F)c(F)c1)c1ccco1	.
O=C(CN1C(=O)C2CC=CCC2C1=O)Nc1ccc(S(=O)(=O)N2CCOCC2)cc1 (stereo not drawn)	.
Cn1nnnc1SC(C(=O)Nc1cccc(C(F)(F)F)c1)c1ccccc1 (stereo not drawn)	.
N/C(=N\OC(=O)c1ccc(Br)cc1)c1ccccc1	.
COCCNC(=O)CN(C(=O)CCC(=O)Nc1ccccn1)c1ccccc1F	.
COc1cccc(C2Nc3ccccc3C(=O)N2O)c1O (stereo not drawn)	.
Cc1cc(OCCCCNC(C)C)cc(C(C)C)c1	.
CCOc1ccc(NC(=O)Cn2c(=O)oc3ccccc32)cc1	.
Cc1ccc(C(=O)OCc2c(C)noc2C)cc1NC(=O)c1ccco1	.
CC1=C(C(=O)OCc2ccccc2)C(c2ccccc2OC(F)F)NC(=O)N1 (stereo not drawn)	300
COc1ccc(OC)c(NC(=O)CN2CCC(C(=O)c3ccc(C)cc3)CC2)c1	.
Cc1ccc(CSC2=NCCN2S(=O)(=O)c2ccccc2)cc1	464
Cc1ccc(CSCCNC(=O)/C=C/c2ccc(Cl)cc2)cc1	.
Cc1ccc(-c2cc(-c3nnc(SCC(=O)NC(C)C(C)C)n3N)c3ccccc3n2)cc1 (stereo not drawn)	.
O=C(c1ccco1)N1CCN(C(c2ccccn2)c2nnnn2C2CCCC2)CC1 (stereo not drawn)	.
COc1ccc(NC(=O)C(c2ccc(OC)cc2)N(C)C(=O)CNC(C)=O)cc1 (stereo not drawn)	.
Oc1ccc(CN2CCCCC2)c2cccnc12	.
CCN1CCCC1CNCc1cccc(OC)c1OCc1ccccc1F (stereo not drawn)	.
CC(C)Nc1nc(SCC(=O)Nc2ccccc2)nc(N2CCOCC2)n1	.
CCCn1c(CN(C)Cc2ccccc2)nc2c1c(=O)n(C)c(=O)n2C	.
CCC(=O)Nc1ccc(Oc2ccc(NC(=O)CC)c(NC(=O)CC)c2)cc1	.
CCc1ccc(N2CC(C(=O)OC)CC2=O)cc1 (stereo not drawn)	.
SMILES	Insulin prom act
CCOc1cc(CNCCCN2CCOCC2)ccc1OCC(=O)NC(C)(C)C	.
CC1(C)CN(c2ccc(CC#N)cc2)C1=O	.
O=C(Nc1cc(S(=O)(=O)N2CCCCC2)ccc1Cl)c1ccccc1NS(=O)(=O)c1ccc(F)cc1	525
COc1ccc(Br)cc1C(=O)Nc1ccc(C(=O)O)cc1	341
Nc1c(C(=O)Nc2nc3ccccc3s2)sc2nc(-c3cccs3)ccc12	196
O=C(NCCCN1CCN(c2cccc(Cl)c2)CC1)c1nc(-c2ccncc2)no1	.
CCOC(=O)C(C)Oc1ccsc1C(=O)OC (stereo not drawn)	.
COC(=O)c1ccc(C2OCC(C)(C)CO2)cc1	.

From PubChem
